Reference: ChEMBL document CHEMBL4837219, “Chemical modification of NSC12 leads to a specific FGF-trap with antitumor activity in multiple myeloma” (Eur J Med Chem, 2021)
Activity calls are given as the source filed them. The calls are words filed in the database; no cut-off is given here.

tested on: KMS-11; experiment: Trapping activity at FGF in human KMS-11 cells assessed as inhibition of FGFR3 phosphorylation at 6 uM measured after 6 hrs by western blot analysis; type: cell-based; details: not given
Outline: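 KMS-11 cells treated for 6 h with compound at 6.0 µM, then lysed in NP-40 buffer containing orthovanadate and protease inhibitors. Phospho-FGFR3 detected by western blot with anti-phospho-Y724 antibody, using β-actin or α-tubulin as loading control. Result expressed as % inhibition of FGFR3 phosphorylation by densitometry.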

Question: With `C[C@]12CC[C@H]3[C@@H](CC=C4C[C@@H](OC(=O)CN)CC[C@@]43C)[C@@H]1CC[C@@H]2[C@@H](O)CC(O)(C(F)(F)F)C(F)(F)F` as the compound, how does the inhibition read?
Answer: The inhibition was 93%.

Question: Which inhibition does the source give for `C[C@]12CC[C@H]3[C@@H](CC=C4C[C@@H](O)CC[C@@]43C)[C@@H]1CC[C@@H]2[C@H](O)CCO` here?
Answer: The inhibition was “inactive”.

Question: With `C[C@]12CC[C@H]3[C@@H](CC=C4C[C@@H](O[C@@H]5O[C@H](CO)[C@@H](O)[C@H](O)[C@H]5O)CC[C@@]43C)[C@@H]1CC[C@@H]2[C@@H](O)CC(O)(C(F)(F)F)C(F)(F)F` as the compound, how does the inhibition read?
Answer: The inhibition was 100%.

Question: How did the inhibition turn out when `C[C@]12CC[C@H](O)C[C@@H]1CC[C@@H]1[C@@H]2CC[C@]2(C)[C@@H]([C@H](O)CC(O)(C(F)(F)F)C(F)(F)F)CC[C@@H]12` was run?
Answer: Its inhibition is “inactive”.

Question: For `C[C@]12CC[C@H]3[C@@H](CC=C4C[C@@H](OCCO)CC[C@@]43C)[C@@H]1CC[C@@H]2[C@@H](O)CC(O)(C(F)(F)F)C(F)(F)F`, which inhibition is on record?
Answer: Its inhibition is 71%.

Question: Which inhibition does the source give for `C[C@]12CC[C@H]3[C@@H](CC=C4C[C@@H](O)CC[C@@]43C)[C@@H]1CC[C@@H]2C(O)CC(O)c1ccccc1` (stereo in doubt; 11b) here?
Answer: The inhibition was 68%.

Question: For `C[C@]12CC[C@H]3[C@@H](CC=C4C[C@@H](O)CC[C@@]43C)[C@@H]1CC[C@@H]2C(O)CC(O)c1ccccc1` (stereo in doubt; 11c), which inhibition is on record?
Answer: The inhibition was 28%.

Question: With `C[C@]12CC[C@H]3[C@@H](CC=C4C[C@@H](O[C@@H]5O[C@H](CO)[C@@H](O)[C@H](O)[C@H]5O)CC[C@@]43C)[C@@H]1CC[C@@H]2[C@H](O)CC(O)(C(F)(F)F)C(F)(F)F` as the compound, how does the inhibition read?
Answer: Its inhibition is “inactive”.

Question: Which inhibition does the source give for `C[C@]12CC[C@H]3[C@@H](CC=C4C/C(=N/O)CC[C@@]43C)[C@@H]1CC[C@@H]2[C@H](O)CC(O)(C(F)(F)F)C(F)(F)F` here?
Answer: Its inhibition is 58%.

Question: How did the inhibition turn out when `C[C@]12CCC(=O)C[C@@H]1CC[C@@H]1[C@@H]2CC[C@]2(C)[C@@H]([C@@H](O)CC(O)(C(F)(F)F)C(F)(F)F)CC[C@@H]12` was run?
Answer: Its inhibition is 82%.

Question: `C[C@]12CC[C@H]3[C@@H](CC=C4C[C@@H](O)CC[C@@]43C)[C@@H]1CC[C@@H]2[C@@H](O)CC(N)=O` was tested. Which inhibition did it give?
Answer: Its inhibition is 17%.

Question: Which inhibition does the source give for `C[C@]12CC[C@H]3[C@@H](CC=C4C[C@@H](O)CC[C@@]43C)[C@@H]1CC[C@@H]2[C@H](O)CC(N)=O` here?
Answer: The inhibition was 44%.

Question: Which inhibition does the source give for `C[C@]12CC[C@H]3[C@@H](CC=C4C[C@@H](O)CC[C@@]43C)[C@@H]1CC[C@@H]2[C@H](O)CC(=O)O` here?
Answer: Its inhibition is 80%.

Question: Which inhibition does the source give for `CC(C)(O)C[C@H](O)[C@H]1CC[C@H]2[C@@H]3CC=C4C[C@@H](O)CC[C@]4(C)[C@H]3CC[C@]12C` here?
Answer: Its inhibition is 46%.

Question: Which inhibition does the source give for `C[C@]12CC[C@H]3[C@@H](CC=C4C[C@@H](O)CC[C@@]43C)[C@@H]1CC[C@@H]2C(O)CC(O)c1ccccc1` (stereo in doubt; 11a) here?
Answer: Its inhibition is 49%.

Question: Which inhibition does the source give for `C[C@]12CC[C@H]3[C@@H](CC=C4C[C@@H](O)CC[C@@]43C)[C@@H]1CC[C@@H]2[C@@H](O)CC(=O)O` here?
Answer: The inhibition was 41%.

Question: For `C[C@]12CC[C@H]3[C@@H](CC=C4CC(=O)CC[C@@]43C)[C@@H]1CC[C@@H]2[C@H](O)CC(O)(C(F)(F)F)C(F)(F)F`, which inhibition is on record?
Answer: The inhibition was 69%.

Question: `C[C@]12CC[C@H]3[C@@H](CC=C4CC(=NO)CC[C@@]43C)[C@@H]1CC[C@@H]2[C@@H](O)CC(O)(C(F)(F)F)C(F)(F)F` was tested. Which inhibition did it give?
Answer: The inhibition was 51%.

Question: `C[C@]12CC[C@H]3[C@@H](CC=C4C[C@@H](O)CC[C@@]43C)[C@@H]1CC[C@@H]2C(O)CC(O)c1ccccn1` (stereo in doubt; 14a) was tested. Which inhibition did it give?
Answer: The inhibition was 26%.

Question: `C[C@]12CC[C@H]3[C@@H](CC=C4C/C(=N\O)CC[C@@]43C)[C@@H]1CC[C@@H]2[C@H](O)CC(O)(C(F)(F)F)C(F)(F)F` was tested. Which inhibition did it give?
Answer: Its inhibition is 80%.

Question: For `C[C@]12CC[C@H]3[C@@H](CC=C4C[C@@H](O)CC[C@@]43C)[C@@H]1CC[C@@H]2C(O)CC(O)c1ccccn1` (stereo in doubt; 14b), which inhibition is on record?
Answer: Its inhibition is 34%.

Question: With `CC(C)(O)C[C@@H](O)[C@H]1CC[C@H]2[C@@H]3CC=C4C[C@@H](O)CC[C@]4(C)[C@H]3CC[C@]12C` as the compound, how does the inhibition read?
Answer: The inhibition was 32%.

Question: Which inhibition does the source give for `C[C@]12CC[C@H]3[C@@H](CC=C4C[C@@H](O)CC[C@@]43C)[C@@H]1CC[C@@H]2[C@@H](O)CCO` here?
Answer: The inhibition was 57%.

tested on: KMS-11; experiment: Antiproliferative activity against human KMS-11 cells assessed as reduction in cell viability incubated for 48 hrs by propidium iodide staining-based flow cytometric analysis; type: functional; details: KMS-11, 48 h
Outline: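 KMS-11 cells (maintained in RPMI1640 with 10% heat-inactivated FBS and 2.0 mM glutamine) exposed to increasing concentrations of compound for 48 h. Viable PI-negative cells counted by flow cytometry using the analyzer's absolute counting function. IC50 is the concentration giving 50% inhibition of proliferation, taken as the mean of at least 2 experiments run in triplicate.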

Question: For `C[C@]12CC[C@H]3[C@@H](CC=C4C[C@@H](OC(=O)CN)CC[C@@]43C)[C@@H]1CC[C@@H]2[C@@H](O)CC(O)(C(F)(F)F)C(F)(F)F`, which IC50 is on record?
Answer: Its IC50 is 5.6 µM.

Question: Which IC50 does the source give for `C[C@]12CC[C@H]3[C@@H](CC=C4C[C@@H](O[C@@H]5O[C@H](CO)[C@@H](O)[C@H](O)[C@H]5O)CC[C@@]43C)[C@@H]1CC[C@@H]2[C@@H](O)CC(O)(C(F)(F)F)C(F)(F)F` here?
Answer: Its IC50 is 4 µM.
